Assay results published in article PMC7810645 (Targeted Oncology, 2020).

Tests used:
PARP1 = details: read-out: IC50, enzymatic activity of PARP1; cited from earlier work
[1] = tested on: PARP enzymes at sites of DNA damage; details: cited from earlier work
PARP2 = details: read-out: IC50, enzymatic activity of PARP2; cited from earlier work
[2] = tested on: patients with high-grade epithelial ovarian, fallopian tube, or primary peritoneal cancer; format: in vivo, human; details: combination with rucaparib
Procedure, shortened: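 Patients had newly diagnosed stage IIIB–IV disease, ECOG 0–1 and no prior anticancer therapy. All received six cycles of carboplatin AUC 5 plus paclitaxel 175 mg/m2 and bevacizumab, each d1 q21d. Oral maintenance drug began within 9 weeks, continuous BID in 28-day cycles, first dose 7 days before bevacizumab. Three-patient cohorts (Fibonacci triplets). DLTs were assessed over the first two cycles, with AEs graded by CTCAE v4.03.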

Row | Compound | IC50 (PARP1) [nM] | potency for DNA trapping [1] | IC50 (PARP2) [nM] | most frequent bevacizumab-related AE [2]
1 | Cn1ncnc1[C@H]1c2n[nH]c(=O)c3cc(F)cc(c23)N[C@@H]1c1ccc(F)cc1 [talazoparib] | […] | more potent DNA trapping abilities | […] | –
2 | bevacizumab | – | – | – | hypertension
